Test results reported in ChEMBL document CHEMBL4138280, “Ribocyclophanes A-E, Glycosylated Cyclophanes with Antiproliferative Activity from Two Cultured Terrestrial Cyanobacteria” (J Nat Prod, 2018).
Active and inactive are the calls of the source. The rule behind the calls is not given here.

What was measured:
MDA-MB-231 [1] = experiment: Antiproliferative activity against human MDA-MB-231 cells after 96 hrs by CellTiter 96 AQueous one solution cell proliferation assay; type: functional, cell-based; settings: MDA-MB-231, 96 h
How it was run: (§1)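 Cells kept in RPMI 1640 with 10% FBS, penicillin (100 units/mL) and streptomycin (100 μg/mL) at 37 °C, 5% CO₂. Log-phase cells were trypsinized and seeded at 5000 per well, then left overnight. DMSO solutions were serially diluted and added at 25, 5.0, 1.0, 0.2 and 0.04 μg/mL for 96 h at 37 °C. Viability was read by absorbance as percent viable cells versus solvent control.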

MDA-MB-435 [2] = experiment: Antiproliferative activity against human MDA-MB-435 cells after 96 hrs by CellTiter 96 AQueous one solution cell proliferation assay; type: functional, cell-based; settings: MDA-MB-435, 96 h; how it was run: as §1
MDA-MB-435 [3] = experiment: Antiproliferative activity against human MDA-MB-435 cells at 0.04 to 25 ug/ml after 96 hrs by CellTiter 96 AQueous one solution cell proliferation assay
MDA-MB-231 [4] = experiment: Antiproliferative activity against human MDA-MB-231 cells at 0.04 to 25 ug/ml after 96 hrs by CellTiter 96 AQueous one solution cell proliferation assay
MDA-MB-435 [5] = experiment: Antiproliferative activity against human MDA-MB-435 cells at 25 ug/ml after 96 hrs by CellTiter 96 AQueous one solution cell proliferation assay
MDA-MB-231 [6] = experiment: Antiproliferative activity against human MDA-MB-231 cells at 25 ug/ml after 96 hrs by CellTiter 96 AQueous one solution cell proliferation assay
MDA-MB-435 [7] = experiment: Antiproliferative activity against human MDA-MB-435 cells assessed as viable cells at 1 ng/ml after 96 hrs by CellTiter 96 AQueous one solution cell proliferation assay relative to control; type: functional; settings: MDA-MB-435, 96 h, read-out: Activity

For `CCCC[C@H]1CCCC[C@H](C)Cc2cc(O)c(c(O)c2)[C@@H](CCCC)CCCC[C@H](C)[C@@H](O[C@@H]2OC[C@@H](O)[C@@H](O)[C@H]2O)c2cc(O)c1c(O)c2`, the IC50 (MDA-MB-231 [1]) was 1200 nM and the IC50 (MDA-MB-435 [2]) was 1300 nM.

For `CCCC[C@H]1CCCC[C@H](C)[C@@H](O[C@@H]2OC[C@@H](O)[C@@H](O)[C@H]2O)c2cc(O)c(c(O)c2)[C@@H](CCCC)CCCC[C@H](C)[C@@H](O[C@@H]2OC[C@@H](O)[C@@H](O)[C@H]2O)c2cc(O)c1c(O)c2`, the Activity (MDA-MB-435 [3]) was “Active” and the Activity (MDA-MB-231 [4]) was “Active”.

For `CCCC[C@H]1CCCC[C@H](C)[C@@H](O)c2cc(O)c(c(O)c2)[C@@H](CCCC)CCCC[C@H](C)[C@@H](O[C@@H]2OC[C@@H](O)[C@@H](O)[C@H]2O)c2cc(O)c1c(O)c2`, the Activity (MDA-MB-435 [3]) was “Active” and the Activity (MDA-MB-231 [4]) was “Active”.

In the case of `CCCCC(Cl)CCCC[C@H](C)[C@@H](O[C@@H]1OC[C@@H](O)[C@@H](O)[C@H]1O)c1cc(O)c([C@@H](CCCC)CCCC[C@H](C)[C@@H](OC(C)=O)c2cc(O)cc(O)c2)c(O)c1` (stereo partly drawn), the Activity (MDA-MB-435 [5]) is reported as “inactive” and the Activity (MDA-MB-231 [6]) is reported as “inactive”.

With `CCCC[C@H]1CCCC[C@H](C)[C@@H](OC(C)=O)c2cc(O)c(c(O)c2)[C@@H](CCCC)CCCC[C@H](C)[C@@H](O[C@@H]2OC[C@@H](O)[C@@H](O)[C@H]2O)c2cc(O)c1c(O)c2` the IC50 (MDA-MB-231 [1]) was 800 nM and the IC50 (MDA-MB-435 [2]) was 600 nM.

For `CCCC[C@H]1CCCC[C@H](C)[C@@H](OC(C)=O)c2cc(O)c(c(O)c2)[C@@H](CCCC)CCCC[C@H](C)[C@@H](OC(C)=O)c2cc(O)c1c(O)c2`, the Activity (MDA-MB-435 [3]) was “Active” and the Activity (MDA-MB-231 [4]) was “Active”.

In the case of `CC[C@]1(O)C[C@@H]2CN(CCc3c([nH]c4ccccc34)[C@@](C(=O)OC)(c3cc4c(cc3OC)N(C)[C@H]3[C@@](O)(C(=O)OC)[C@H](OC(C)=O)[C@]5(CC)C=CCN6CC[C@]43[C@@H]65)C2)C1` [VINBLASTINE], the viability at 0.001 µg/mL (MDA-MB-435 [7]) is reported as 49%.
